The source made the active and inactive calls. The rule behind the calls is not given here.
Legend:
Homo sapiens [1] = organism: Homo sapiens; assay: Inhibition of RNA polymerase 2 C-terminal domain phosphorylation at Ser2 residue in human KOPN8 cells at 0.5 uM after 24 hrs by Western blot analysis; assay type: cell-based
Outline: (§1)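 KOPN-8 cells were exposed to compound for 3 h and 24 h, with or without N-acetylcysteine added to a parallel set as antioxidant. Lysates were analysed by Western blot for cleaved PARP, Mcl-1, Ser-2-phosphorylated RNAPII CTD, cMyc, total Rb and pRb. Signals were compared against controls for dose-dependent change.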

MDA-MB-231 [2] = assay: Cell cycle arrest in human MDA-MB-231 cells assessed as accumulation at S phase at 5 uM after 24 hrs by propidium iodide staining-based flow cytometry (reference value: 20.15%); assay type: functional
SUP-B15 [3] = assay: Induction of apoptosis in human SUP-B15 cells assessed as early apoptotic cells at 5 uM after 24 hrs by Annexin V-FITC/propidium iodide staining-based flow cytometry (reference value: 0.1%); assay type: functional
KOPN-8 [4] = assay: Induction of apoptosis in human KOPN8 cells assessed as viable cells at 5 uM after 24 hrs by Annexin V-FITC/propidium iodide staining-based flow cytometry (reference value: 85.2%); assay type: functional; conditions: KOPN-8, 24 h, read-out: Activity
Outline: (§2)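 KOPN-8 cells were treated for 24 h, with a DMSO vehicle control and a staurosporine positive control. Cells were stained with FITC-Annexin V and propidium iodide and analysed by flow cytometry. Quadrant gating separated viable, early apoptotic, late apoptotic (Q2) and necrotic populations.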

Homo sapiens [5] = organism: Homo sapiens; assay: Inhibition of RNA polymerase 2 C-terminal domain phosphorylation at Ser2 residue in human KOPN8 cells after 24 hrs by Western blot analysis; assay type: cell-based; outline: as §1
KOPN-8 [6] = assay: Induction of apoptosis in human KOPN8 cells assessed as upregulation of cleaved PARP level at 100 uM pre-treated with NAC for 1 hr and measured after 3 hrs by Western blot analysis; assay type: functional, cell-based; outline: as §1
KOPN-8 [7] = assay: Effect on c-Myc expression in human KOPN8 cells at 30 uM pre-treated with NAC for 1 hr and measured after 24 hrs by Western blot analysis relative to control; assay type: functional
[8] = target: T1, Retinoblastoma-associated protein (Homo sapiens) (UniProt P06400); assay: Inhibition of Rb phosphorylation in human KOPN8 cells assessed as ratio of phosphorylated Rb to total Rb levels at 10 uM pre-treated with NAC for 1 hr and measured after 24 hrs by Western blot analysis relative to control; assay type: cell-based
T1 sequence (whole entry): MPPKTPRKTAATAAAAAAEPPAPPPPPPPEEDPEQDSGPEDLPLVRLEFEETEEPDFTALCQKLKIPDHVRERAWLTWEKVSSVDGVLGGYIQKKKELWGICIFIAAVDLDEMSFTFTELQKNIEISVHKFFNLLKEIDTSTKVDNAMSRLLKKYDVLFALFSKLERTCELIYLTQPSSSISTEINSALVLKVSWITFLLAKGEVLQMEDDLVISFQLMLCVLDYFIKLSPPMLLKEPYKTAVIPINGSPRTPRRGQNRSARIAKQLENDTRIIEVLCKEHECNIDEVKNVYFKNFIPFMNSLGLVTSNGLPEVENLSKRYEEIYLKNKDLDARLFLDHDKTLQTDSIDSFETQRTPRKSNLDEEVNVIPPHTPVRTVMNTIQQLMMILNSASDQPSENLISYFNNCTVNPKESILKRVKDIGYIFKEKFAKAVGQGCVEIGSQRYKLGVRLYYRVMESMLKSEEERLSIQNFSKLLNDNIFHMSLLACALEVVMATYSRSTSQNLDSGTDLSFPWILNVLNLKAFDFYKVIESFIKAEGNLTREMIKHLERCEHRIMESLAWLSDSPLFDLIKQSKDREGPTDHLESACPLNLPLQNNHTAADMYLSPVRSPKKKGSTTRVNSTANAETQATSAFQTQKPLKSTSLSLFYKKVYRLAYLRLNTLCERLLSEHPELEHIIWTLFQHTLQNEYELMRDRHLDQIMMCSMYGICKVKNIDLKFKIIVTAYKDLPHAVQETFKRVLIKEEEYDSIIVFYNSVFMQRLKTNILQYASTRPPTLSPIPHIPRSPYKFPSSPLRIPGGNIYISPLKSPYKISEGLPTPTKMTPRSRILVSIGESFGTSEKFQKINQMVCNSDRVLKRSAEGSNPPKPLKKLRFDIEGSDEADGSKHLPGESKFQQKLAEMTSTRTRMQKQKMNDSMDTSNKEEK
Outline: (§3)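 KOPN-8 pre-B ALL cells were treated for 3 h and 24 h, with or without N-acetyl cysteine added to a parallel set of cells as an antioxidant/ROS quencher. Lysates were analysed by Western blot for phosphorylated Rb and total Rb. The same blots also probed PARP cleavage, Mcl-1, Ser-2-phosphorylated RNAPII CTD and cMyc.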

KOPN-8 [9] = assay: Induction of apoptosis in human KOPN8 cells assessed as effect on Mcl-1 level at 10 uM after 3 hrs by Western blot analysis relative to control; assay type: functional
Outline: (§4)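 KOPN-8 cells were treated at 10–100 µM final, with or without N-acetylcysteine co-addition, for 3 h and 24 h. Lysates were analysed by Western blot for PARP cleavage, Mcl-1, phospho-Ser2 RNAPII CTD, c-Myc, total Rb and pRb. Levels are relative to the vehicle control.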

KOPN-8 [10] = assay: Effect on c-Myc expression in human KOPN8 cells at 30 uM pre-treated with NAC for 1 hr and measured after 3 hrs by Western blot analysis relative to control; assay type: functional
[11] = target: T1, Retinoblastoma-associated protein (Homo sapiens); assay: Inhibition of Rb phosphorylation in human KOPN8 cells assessed as ratio of phosphorylated Rb to total Rb levels at 10 uM after 24 hrs by Western blot analysis relative to control; assay type: cell-based; outline: as §3
KOPN-8 [12] = assay: Cell cycle arrest in human KOPN8 cells assessed as accumulation at S phase at 10 uM after 24 hrs by propidium iodide staining-based flow cytometry (reference value: 66.56%); assay type: functional
Outline: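 KOPN-8 cells treated 24 h alongside a DMSO vehicle and a staurosporine (2.0 µM) positive control. Apoptosis was scored by FITC Annexin V / propidium iodide flow cytometry with quadrant gating (early, late apoptotic). DNA content was measured by PI staining to give the percentage of cells in G0/G1, S and G2/M. Groups were compared by t-test; error bars are SD.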

SUP-B15 [13] = assay: Induction of apoptosis in human SUP-B15 cells assessed as late apoptotic cells at 10 uM after 24 hrs by Annexin V-FITC/propidium iodide staining-based flow cytometry (reference value: 2.2%); assay type: functional
MDA-MB-231 [14] = assay: Cell cycle arrest in human MDA-MB-231 cells assessed as accumulation at G0/G1 phase at 20 uM after 24 hrs by propidium iodide staining-based flow cytometry (reference value: 70.47%); assay type: functional
KOPN-8 [15] = assay: Induction of apoptosis in human KOPN8 cells assessed as necrotic cells at 10 uM after 24 hrs by Annexin V-FITC/propidium iodide staining-based flow cytometry (reference value: 0.2%); assay type: functional; outline: as §2
KOPN-8 [16] = assay: Induction of apoptosis in human KOPN8 cells assessed as effect on Mcl-1 level at 100 uM after 3 hrs by Western blot analysis relative to control; assay type: functional; outline: as §4

fold change (FC) [8] | fold change (FC) [11] | Compound | fold change (FC) (Homo sapiens [1]) | Activity (MDA-MB-231 [2]) | Activity (SUP-B15 [3]) | viability at 5 µM (KOPN-8 [4]) | inhibition (Homo sapiens [5]) | Activity (KOPN-8 [6]) | fold change (FC) (KOPN-8 [7]) | fold change (FC) (KOPN-8 [9]) | fold change (FC) (KOPN-8 [10]) | Activity (KOPN-8 [12]) | Activity (SUP-B15 [13]) | Activity (MDA-MB-231 [14]) | Activity (KOPN-8 [15]) | fold change (FC) (KOPN-8 [16])
– | – | CN(C)C(=O)c1cc2cnc(Nc3ccc(N4CCNCC4)cn3)nc2n1C1CCCC1 [RIBOCICLIB] | 2.3 | 4.64% | 0.3% | 2.3% | – | – | – | – | – | – | – | – | – | –
1 | 1 | COc1ccc(-c2c(I)c(=O)c3c(OC)cc(OC)cc3n2S(=O)(=O)c2ccc(OC)cc2)cc1 | – | – | – | – | Dose-dependent effect | inactive | 1 | 0.8 | 1 | 25.66% | 7% | 66.22% | 0.3% | 0.6
